Experimental data published in ChEMBL document CHEMBL2346582, “Guanidino anthrathiophenediones as G-quadruplex binders: uptake, intracellular localization, and anti-Harvey-Ras gene activity in bladder cancer cells” (J Med Chem, 2013).
Active and inactive are the calls of the source. The rule behind the calls is not given here.

Legend:
T-24 [1] = assay: Binding affinity to HRAS G-quadruplex DNA in human T24 cells assessed as reduction in p21HRAS level at 5 uM by immunoblotting analysis relative to control
Homo sapiens [2] = species: Homo sapiens; assay: Binding affinity to 32mer duplex DNA (unknown origin) at 5 uM by UV-vis titration
HEK293 [3] = assay: Cellular uptake in human HEK293 cells at 0.5 to 10 uM after 8 hrs by flow cytometric analysis; format: ADME, cell-based; settings: hek293, 8 h
Method in brief: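 Cells plated at 5 × 10^4 per well and treated next day with ligand at […] for 8 h. Then trypsinized, resuspended in PBS and analysed by flow cytometry (488 nm excitation, FL3 680 nm, log scale), at least 10,000 cells per sample. Uptake read from intrinsic ligand red fluorescence.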

T-24 [4] = assay: Cellular uptake in human T24 cells at 0.5 to 10 uM after 10 mins to 8 hrs by flow cytometric analysis; format: ADME, cell-based; settings: t-24, 10 µM
Method in brief: (§1)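 Flow cytometric uptake of 10 μM ligand over time (15 min, 1, 2, 6, 8 h; T24, and up to 8 h in NIH 3T3 and 293). Cells plated at 5 × 10^4 per well the day before. Ligand fluorescence detected in FL3 (680 nm), at least 10,000 cells acquired.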

HEK293 [5] = assay: Cellular uptake in human HEK293 cells at 0.5 to 10 uM after 10 mins to 8 hrs by flow cytometric analysis; format: ADME, cell-based; settings: hek293, 10 µM
Method in brief: as §1

T-24 [6] = assay: Binding affinity to HRAS G-quadruplex DNA in human T24 cells assessed as reduction in p21HRAS level at 5 uM after 48 hrs by immunoblotting analysis; format: cell-based
Method in brief: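 T24 cells treated with 5 μM ligand for 48 or 72 h. Lysates (30 μg) run on 12% SDS-PAGE and immunoblotted with monoclonal anti-HRAS and β-actin antibodies, with HRP detection. HRAS level = (p21HRAS/β-actin treated)/(p21HRAS/β-actin untreated) × 100.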

NIH3T3 = assay: Cellular uptake in mouse NIH/3T3 cells after 4 hrs by FACS flow cytometric analysis in presence of dynasore; format: ADME, cell-based; settings: nih3t3, 4 h
Homo sapiens [7] = species: Homo sapiens; assay: Thermal stabilization of human telomeric G-quadruplex FAM-TTAGGGTTAGGGTTAGGGTTAGGG-TAMRA DNA assessed as melting temperature at 1:3 DNA:ligand ratio by FRET assay
Method in brief: (§2)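 Telomeric quadruplex (TTAGGG)4, 200 nM, dual-labelled, in 100 mM KCl, Tris-HCl buffer. Melted with ligand at r = 1, 2, 3, 4 or 5 ([ligand]/[quadruplex]). Samples equilibrated 5 min at 20 °C, then heated in 1 °C/min steps to 95 °C; TM read from the donor/acceptor emission.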

Homo sapiens [8] = species: Homo sapiens; assay: Thermal stabilization of human telomeric G-quadruplex FAM-TTAGGGTTAGGGTTAGGGTTAGGG-TAMRA DNA assessed as melting temperature at 1:1 DNA:ligand ratio by FRET assay
Method in brief: as §2

Homo sapiens [9] = species: Homo sapiens; assay: Thermal stabilization of human telomeric G-quadruplex FAM-TTAGGGTTAGGGTTAGGGTTAGGG-TAMRA DNA assessed as melting temperature at 1:2 DNA:ligand ratio by FRET assay
Method in brief: as §2

T-24 [10] = assay: Cellular uptake in human T24 cells assessed as accumulation in nucleoplasm at 2.5 uM after 2 hrs by propidium iodide staining-based confocal microscopic analysis; format: ADME, cell-based; settings: t-24, 2 h
Method in brief: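 T24 cells plated (3 × 10^5) on coverslips and treated after 24 h with 2.5 μM ligand for 2 h. Fixed in 3% paraformaldehyde and permeabilized with Triton X-100. Cytoplasm immunostained for DRP1 with FITC secondary; nuclei stained with propidium iodide plus RNase A. Ligand red fluorescence excited at 543 nm; confocal Z-sections at 2 μm intervals.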

Homo sapiens [11] = species: Homo sapiens; assay: Thermal stabilization of human telomeric G-quadruplex FAM-TTAGGGTTAGGGTTAGGGTTAGGG-TAMRA DNA assessed as melting temperature at 1:5 DNA:ligand ratio by FRET assay
Method in brief: as §2

Homo sapiens [12] = species: Homo sapiens; assay: Thermal stabilization of human telomeric G-quadruplex FAM-TTAGGGTTAGGGTTAGGGTTAGGG-TAMRA DNA assessed as melting temperature at 1:4 DNA:ligand ratio by FRET assay
Method in brief: as §2

Activity (Homo sapiens [2]) | Drug uptake (HEK293 [3]) | Drug uptake (T-24 [4]) | Drug uptake (HEK293 [5]) | Drug uptake (NIH3T3) | Tm (Homo sapiens [7]) [°C] | Tm (Homo sapiens [8]) [°C] | Tm (Homo sapiens [9]) [°C] | Drug uptake (T-24 [10]) | Tm (Homo sapiens [11]) [°C] | Tm (Homo sapiens [12]) [°C] | Compound | Activity (T-24 [1]) | Activity (T-24 [6])
Active | Active | Active | Active | Active | – | – | – | – | – | – | N=C(N)NCCNc1c2c(c(NCCNC(=N)N)c3sccc13)C(=O)c1ccccc1C2=O | Active | Active
– | – | – | – | – | 79.1 | 58.5 | 76.3 | Active | 83.7 | 81.1 | N=C(N)NCCCCNc1c2c(c(NCCCCNC(=N)N)c3sccc13)C(=O)c1ccccc1C2=O | Active | Active
– | – | – | – | Active | – | – | – | – | – | – | N=C(N)NCCCNc1c2c(c(NCCNC(=N)N)c3sccc13)C(=O)c1ccccc1C2=O | – | –
